{"source": "ChEMBL document CHEMBL4613251", "about": "“Meliponamycins: Antimicrobials from Stingless Bee-Associated Streptomyces sp” (J Nat Prod, 2020)", "key": {"THP-1": {"tested_on": "THP-1", "test": "Cytotoxicity against human THP1 cells assessed as reduction in cell viability after 120 hrs by alamar blue assay", "format": "cell-based", "conditions": "THP-1, 120 h", "method_in_brief": "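THP-1 cells were seeded at 2 × 10^4/well in RPMI-1640 + 10% FCS with 20 ng/mL PMA and differentiated for 72 h (37 °C, 5% CO2). Serial 2-fold dilutions from 10 mM DMSO stocks were added for 120 h. Alamar Blue was then added for 3 h, and fluorescence was read at ex 536 / em 588 nm as % of untreated control. n = 2 biological replicates; doxorubicin control.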"}, "Leishmania infantum": {"tested_on": "Leishmania infantum", "test": "Antileishmanial activity against intracellular amastigote stage of Leishmania infantum MHOM/MA/67/ITMAP-263 infected in THP1 cells after 120 hrs by giemsa-staining based inverted microscopic mehod", "format": "functional, organism-based", "conditions": "MHOM/MA/67/ITMAP-263, THP-1, 120 h", "method_in_brief": "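THP-1 monocytes seeded at 2 × 10^4/well and differentiated to macrophages with 20 ng/mL PMA for 72 h (37 °C, 5% CO2). They were then infected with late-stage promastigotes (2 × 10^5/well; promastigotes grown in M199 + 10% FCS, 28 °C). Extracellular parasites were removed after 24 h, and 2-fold serial dilutions from 10 mM DMSO stocks were added for 120 h. Cells were methanol-fixed and Giemsa-stained, and amastigotes per macrophage were counted microscopically as % of untreated control. IC50 from a variable-slope fit; n = 2 biological replicates; miltefosine control.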"}, "Paenibacillus larvae": {"tested_on": "Paenibacillus larvae", "test": "Antibacterial activity against Paenibacillus larvae ATCC 9545 assessed as reduction in microbial growth by CLSI based broth microdilution method", "format": "functional", "method_in_brief": "(§1)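 MIC by broth microdilution following CLSI guidelines; strains propagated in ISP-2 medium. Compounds added from a 0.125 mg/mL DMSO stock, highest final concentration 6.9 μg/mL, then serial 2-fold dilutions with DMSO diluted alongside. Tetracycline served as positive control for both strains.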"}, "Staphylococcus aureus": {"tested_on": "Staphylococcus aureus", "test": "Antibacterial activity against Staphylococcus aureus INCAS0039 assessed as reduction in microbial growth by CLSI based broth microdilution method", "format": "functional", "method_in_brief": "as §1"}}}
{"molecule": "COc1cccc2c1C(=O)c1c(O)c3c(c(O)c1C2=O)C[C@@](O)(C(=O)CO)C[C@@H]3O[C@H]1C[C@H](N)[C@H](O)[C@H](C)O1", "note": "[DOXORUBICIN]", "values": [{"measurement": "IC50", "setting": "THP-1", "value": 1800, "unit": "nM"}]}
{"molecule": "CCCCCCCCCCCCCCCCOP(=O)([O-])OCC[N+](C)(C)C", "note": "[MILTEFOSINE]", "values": [{"measurement": "IC50", "setting": "Leishmania infantum", "value": 2400, "unit": "nM"}]}
{"molecule": "CN(C)[C@@H]1C(O)=C(C(N)=O)C(=O)[C@@]2(O)C(O)=C3C(=O)c4c(O)cccc4[C@@](C)(O)[C@H]3C[C@@H]12", "note": "[TETRACYCLINE]", "values": [{"measurement": "MIC", "setting": "Paenibacillus larvae", "value": 7.76, "unit": "µM"}, {"measurement": "MIC", "setting": "Staphylococcus aureus", "value": 0.05, "unit": "µg/mL"}]}
